Data taken from article PMC7249612 (Biochemistry, 2016).

Key:
LoxA [1] = assay: LoxA secondary product profile; format: biochemical, Pseudomonas aeruginosa; details: 10 μM substrate; for times slower relative to the Kcat with AA: pH 7.0
LoxA [2] = assay: LoxA substrate preference; format: biochemical, Pseudomonas aeruginosa; details: initial rate at 10 μM substrate, pH 7.0, relative to AA
Method in brief: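 His6-tagged LoxA was expressed in E. coli BL21(DE3), purified on Ni-NTA, and dosed by iron content. About 7 nM enzyme started each reaction. Each fatty acid substrate was C18 HPLC-purified and used at 10 μM in 25 mM HEPES pH 7.0 without Triton X-100. Initial rate of conjugated diene formation was followed at 234 nm (ε 25000 M−1cm−1) and expressed relative to the AA rate.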

[3] = test system: P. aeruginosa biofilm growth; assay: Abiotic microtiter biofilm assay; format: cell-based, Pseudomonas aeruginosa; details: 1 μg LoxA protein added to loxA mutant or wild-type bacteria
Method in brief: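 Wild-type PAO1 and loxA::Tn strains were grown overnight in Luria broth at 37 °C with 225 rpm shaking. Cultures were diluted 1:30 in minimal essential medium in 96-well plates, with or without 1 μg recombinant LoxA protein. Plates were incubated 24 h at 37 °C without agitation. Medium was removed, biofilms were washed and stained with crystal violet, and growth was read as absorbance at 550 nm.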

[4] = test system: P. aeruginosa biofilm growth on human airway epithelial cells; assay: Biotic biofilm assay on airway epithelial cells; format: cell-based, Pseudomonas aeruginosa; details: recombinant protein delivered to airway epithelial cells
Method in brief: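 16HBE human bronchial epithelial cells were seeded at 7.4×10^4 per 6.5 mm transwell and polarized at air-liquid interface for 7 days. Cells were rinsed in MEM, and washed bacteria (wild-type PAO1 or loxA::Tn) were added at MOI 25–30. After 1 h, apical medium was replaced with MEM + 0.4% L-arginine for 5 h at 37 °C. Recombinant LoxA was added apically in MEM at increasing doses. Biofilms were released with 0.1% Triton X-100 and serially diluted for CFU/ml. Three experiments were run.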

Question: For `CCCCC[C@H](O)/C=C/C=C\C/C=C\C/C=C\CCCC(=O)O` [15-HETE], which “times slower relative to the Kcat with AA” value (LoxA [1]) is on record?
Answer: 100,000 times

Question: For `CCCCCC(/C=C/C=C\C/C=C\C/C=C\CCCC(=O)O)OO` (stereo not drawn) [15-HpETE, 15-hydroperoxyeicosatetraenoic acid], which “times slower relative to the Kcat with AA” value (LoxA [1]) is on record?
Answer: 10,000 times

Question: With `CCCCC/C=C\C/C=C\C/C=C\C/C=C\CCCC(=O)O` [AA, arachidonic acid] as the molecule, how does the “% AA Rate (10 μM)” value (LoxA [2]) read?
Answer: 100%

Question: What about the “Relative Kcat” value (LoxA [1]; Kcat of LoxA with AA set to 1, unitless) of the same molecule?
Answer: 1

B1: LoxA protein: purified recombinant P. aeruginosa 15-lipoxygenase added to biofilm assays (protein, UniProt Q9I4G8 20-685, looked up)
Lipoxygenase LoxA: NDSIFFSPLKYLGAEQQRSIDASRSLLDNLIPPSLPQYDNLAGKLARRAVLTSKKLVYVWTENFGNVKGVPMARSVPLGELPNVDWLLKTAGVIVELIVNFVASLPASAAAQFERIATGLSGDLEAARQVHEALLEEAKNDPAAAGSLLLRFTELQTRVIAILTRVGLLVDDILKSASNLVTQRGQGDGLNRFRAVFGTLRLPEVADSFRDDEAFAYWRVAGPNPLLIRRVDALPANFPLGEEQFRRVMGADDSLLEAAASRRLYLLDYAELGKLAPSGAVDKLLTGTGFAYAPIALFALGKDRARLLPVAIQCGQDPATHPMFVRPAESESDLYWGWQMAKTVVQVAEENYHEMFVHLAQTHLVSEAFCLATQRTLAPSHPLHVLLAPHFEGTLFINEGAARILLPSAGFIDVMFAAPIQDTQATAGGNRLGFDFYRGMLPESLKARNVDDPLALPDYPYRDDGLLVWNAIRQWAADYVAVYYASDGDVTADVELAAWVGEVIGSGKVAGFRPITGRSQLVEVLTMVIFTASAQHAAVNFPQPSMMTYAPAICAMSAAPAPDSPSGKSEADWLKMMPPTLVALEKVNIYHLLGSVYHGRLGDYRQTGFPYAPVFSDRRVTASGGPLERFQARLKEVEATIRTRNQARRRPYEYLLPSRIPASTNI
Question: How did the “effect on abiotic biofilm growth” value [3] turn out when B1 was run?
Answer: did not alter biofilm growth

Question: And the “effect on biotic biofilm growth of loxA transposon mutant” value [4]?
Answer: This decrease could be complemented
